Experiments:
[1] = tested on: CB2 F197 replaced with valine; settings: cited from earlier work
CB2 = CB2 (Homo sapiens, UniProt P34972); experiment: Radioligand competition binding assay, [3H]CP-55,940 displacement; settings: inhibition of [3H]CP-55,940 (3 nM) binding to CB2 membrane protein
Outline: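 CB2 membrane protein (5 μg) incubated with [3H]CP-55,940 (3 nM final) and serial dilutions of test compound. Compound was diluted in binding buffer with 10% DMSO and 0.4% methylcellulose. Incubation was 1 h at 30 °C with gentle shaking, then GF/B filtration and scintillation counting. Run in duplicate, reported as mean ± SEM; Ki from nonlinear regression.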

human CB2 receptors = experiment: LANCE cAMP assay in CB2-transfected CHO cells; type: cell-based
Outline: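 CHO cells stably transfected with wild-type human CB2, seeded at 2000 cells/well in RPMI-1640 with 1% dialyzed FBS, 25 mM HEPES and G-418, cultured overnight. Added cAMP antibody plus RO20-1724 (50 μM final) in DPBS/0.1% BSA, then test compound or forskolin (5 μM final). Incubated 45 min at RT, plus 1 h with detection reagent. TR-FRET read at ex 340/em 665 nm. ≥2 independent experiments in triplicate; EC50 from nonlinear regression.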

[2] = CHO cells expressing human CB2, forskolin-induced cAMP

Chain of CB2 (P34972 whole entry): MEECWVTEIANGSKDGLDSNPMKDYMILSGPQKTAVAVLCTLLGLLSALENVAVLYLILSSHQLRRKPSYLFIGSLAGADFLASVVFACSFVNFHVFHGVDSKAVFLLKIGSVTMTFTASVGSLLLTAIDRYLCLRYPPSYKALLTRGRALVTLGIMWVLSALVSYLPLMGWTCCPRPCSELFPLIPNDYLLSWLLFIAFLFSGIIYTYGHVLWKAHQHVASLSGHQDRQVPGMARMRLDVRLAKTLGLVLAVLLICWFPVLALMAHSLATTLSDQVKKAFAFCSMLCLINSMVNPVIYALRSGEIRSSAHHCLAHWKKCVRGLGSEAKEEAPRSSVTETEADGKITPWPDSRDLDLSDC

SMILES | Ki (CB2) [µM] | also measured
CCCCC/C=C\C/C=C\C/C=C\C/C=C\CCCC(=O)NCCO [AEA] |  | Effect of replacement of F197 with valine on association [1]: no effect
CCCCCCC(C)(C)c1ccc([C@@H]2C[C@H](O)CC[C@H]2CCCO)c(O)c1 [CP55940] |  | Effect of replacement of F197 with valine on association [1]: no effect
CC1CN(CCOC(=O)Nc2ccc(Cl)cc2)CCN1C(C)(C)C (stereo not shown) [NSC93299] | 2.23 | 
Cc1ccc(OCc2c(COc3ccc(Cl)cc3)sc3ccc(Cl)cc23)cc1 [NSC162677] | 1.55 | 
Cc1ccc(S(=O)(=O)N(Cc2ccc(Cl)cc2)S(=O)(=O)c2ccc(C)cc2)cc1 [NSC273936] | 0.346 | 
Cc1ccc(S(=O)(=O)N(CCc2ccc(Cl)cc2)S(=O)(=O)c2ccc(C)cc2)cc1 [NSC273939] | 0.192 | 
Cc1ccc(S(=O)(=O)N(CCc2ccccc2)S(=O)(=O)c2ccc(C)cc2)cc1 [NSC273940] | 0.195 | 
Cc1ccc(S(=O)(=O)NC(CC(=O)OCc2ccccc2)C(=O)OCc2ccccc2)cc1 (stereo not shown) [NSC296950] | 2.36 | Functional activity in LANCE cAMP assay (human CB2 receptors; [2]): inverse agonist
CCN(CC)CCCNc1cccc2ccc(OC)nc12.I [NSC402300] | 0.398 | Functional activity in LANCE cAMP assay (human CB2 receptors; at concentrations above 10 μM): inverse agonist; Functional activity in LANCE cAMP assay (human CB2 receptors; at concentrations below 10 μM): neutral antagonist
Cc1ccc(C)c(NC(=O)CCC(=O)C(C#N)c2nc3ccccc3s2)c1 (stereo not shown) [NSC618804] | 0.656 | 
COC(=O)CCc1c(Cc2ccc[nH]2)[nH]c(C(=O)OCc2ccccc2)c1C [NSC669611] | 0.923 | Functional activity in LANCE cAMP assay (human CB2 receptors; [2]): behaves similarly to NSC402300; Functional activity in LANCE cAMP assay (human CB2 receptors; at concentrations below 10 μM): neutral antagonist
COc1ccc(C(=O)c2nc3ccccc3n2CC(=O)c2ccc(Cl)cc2)cc1 [NSC745454] | 1.55 | 
Cc1c(C(=O)c2cccc3ccccc23)c2cccc3c2n1[C@H](CN1CCOCC1)CO3 [WIN55,212-2] |  | Decrease in binding affinity to CB2 on replacement of F197 with valine [1]: 14 fold
CCCCCCC(C)(C)c1cc(O)c2c(c1)OC(C)(C)[C@@H]1CC=C(CO)C[C@@H]21 [hU-210] |  | Effect of replacement of F197 with valine on association [1]: no effect
